Compound activity: PubChem, Johns Hopkins Ion Channel Center
KCNQ1 block – blocks the human KCNQ1 potassium channel; B-score at 10 µM; P51787; 310,000 tested, 1.3% active; CHO-K1 KCNQ1, FluxOR thallium flux fluorescence; active compounds read high;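 active = compounds whose thallium flux B-score, printed positive for inhibition, exceeds three library SD while starting fluorescence stays within three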;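 note: channel opened by potassium depolarization with thallium stimulus after 20 min compound exposure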
Kir21 inh – inhibitors of mouse Kir2.1 inward-rectifier potassium channel; AID 1672; HEK293-Kir2.1, FluxOR thallium flux fluorescence; active compounds read low; P35561; B-score at 10 µM; 310,000 tested, 0.85% active;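 active = fluorescence ratio B-score at or below minus 3 SD of library scores, with starting-brightness B-score within 2 SD, cut at about -4.2 in these data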;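 note: channel flux triggered by added potassium and thallium sulfate stimulus; B-score of peak minus minimum fluorescence over baseline after thallium stimulus; more negative B-score means stronger Kir2.1 block with less thallium influx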
KCNK3 inh – human KCNK3 channel inhibition, primary screen. 340,000 tested, 0.84% active. B-score at 10 µM. CHO-KCNK3 thallium flux, FluxOR fluorescence; active compounds read low;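 active = B-score under library mean minus 4 SD, starting fluorescence ratio at most library mean plus 5 SD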;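 note: more negative B-score means stronger inhibition of thallium flux through KCNK3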
Target sequence (O14649 whole entry, looked up): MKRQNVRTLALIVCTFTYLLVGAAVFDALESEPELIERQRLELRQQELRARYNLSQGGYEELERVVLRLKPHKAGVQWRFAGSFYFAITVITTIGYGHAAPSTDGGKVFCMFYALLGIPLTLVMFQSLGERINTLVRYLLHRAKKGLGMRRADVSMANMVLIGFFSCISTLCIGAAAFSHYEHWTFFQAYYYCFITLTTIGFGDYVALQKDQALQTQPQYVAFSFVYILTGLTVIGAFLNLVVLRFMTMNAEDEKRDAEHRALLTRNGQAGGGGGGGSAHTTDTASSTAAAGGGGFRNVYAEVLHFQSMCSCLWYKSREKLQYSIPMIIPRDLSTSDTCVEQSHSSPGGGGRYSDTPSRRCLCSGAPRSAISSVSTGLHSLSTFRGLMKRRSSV
hERG protect – hERG (human) protection from proarrhythmic block; Q12809; CHO-hERG, FluxOR thallium flux, dofetilide IC70 present; activation (rescue from dofetilide block), less the hit threshold, % at 10 µM; 310,000 tested, 0.51% active; AID 1511;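 active = activation above the mean of controls blocked by dofetilide plus 5 SD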;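 note: thallium influx through hERG after potassium depolarization seen as dye fluorescence rise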
KCNK9 block – blocks the human KCNK9 two-pore domain potassium channel; HEK293 KCNK9, FluxOR thallium flux fluorescence; active compounds read low; B-score at 10 µM; 310,000 tested, 1.2% active;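 active = ratio B-score over 3 SD below the library mean, with starting fluorescence within 5 SD of its mean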;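 note: negative B-score means less thallium flux so channel inhibition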
KCNQ1 act – human KCNQ1 channel potentiation or activation. P51787. CHO-K1 KCNQ1, thallium flux FluxOR fluorescence; active compounds read high. 310,000 tested, 0.35% active. B-score at 10 µM;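 active = fluorescence ratio B-score, a plate-corrected score, at least three library SD, with initial intensity B-score within 5 SD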
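Assay system: stable KCNQ1 CHO-K1 line; medium: assay buffer, equal DMSO in all wells; timing: 90 min dye loading and 20 min compound exposure, both at room temperature; technique: kinetic FluxOR thallium fluorescence, 10-s 1-Hz baseline, 110-s post-stimulus read; read-out basis: B score of baseline-normalized fluorescence ratio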
Of the large screens only hits and unclear results are named; the others gave an inactive call. Rows were chosen to be rich in hits. Some 3.7% of all compounds tested hit in one or more screens of this group.

O=C(Nc1cccc(NC(=O)c2ccc(-c3cccc(Br)c3)o2)c1)c1ccco1	KCNK9 block -12
CCc1nc(Nc2ccc3c(c2)OCCO3)c2oc3ccccc3c2n1	KCNK9 block -7.57
CCOc1cc(C(=O)Nc2cccc(OCC(=O)N3CCOCC3)c2)cc(OCC)c1OCC	none
O=C(CCC1CCCCC1)NCCN1C2=NC[C@@H](Cc3ccccc3)N2C[C@H]1Cc1ccc(O)cc1	Kir21 inh -4.5
O=C1NC(=O)/C(=C/c2cc3c(cc2Br)OCO3)S1	hERG protect 7.0
O=C(COc1cccc2ccccc12)N/N=C/c1ccccc1OCc1ccc(C(=O)O)cc1	KCNQ1 block 11
CCn1nccc1C(=O)Nc1ccc(Cl)cn1	none
Cc1ccc(Cn2cccc2C2=NC(C)CO2)cc1 (configuration not stated)	none
CC(Sc1nnc(COc2ccc(Cl)cc2)n1Cc1ccco1)C(=O)N1CCNC1=O (configuration not stated)	none (no result: KCNQ1 block, Kir21 inh, hERG protect, KCNK9 block, KCNQ1 act)
CNCc1ccccc1Sc1ccc(OC)cc1	none
Cn1c(N)c(C(=O)COC(=O)c2cc(S(=O)(=O)N3CCOCC3)ccc2F)c(=O)n(C)c1=O	none (no result: KCNQ1 block, Kir21 inh, hERG protect, KCNK9 block, KCNQ1 act)
Cc1ccc(NC2C(=O)NC(=O)NC2=O)cc1	none (no result: KCNQ1 block, Kir21 inh, hERG protect, KCNK9 block, KCNQ1 act)
COc1cc(/C=N/NC(=O)CNc2n[nH]c(=O)[nH]c2=O)ccc1OCc1ccccc1	none
CN(C1CCCCC1)S(=O)(=O)c1ccc(=S)[nH]c1	none (no result: KCNQ1 block, Kir21 inh, hERG protect, KCNK9 block, KCNQ1 act)
CSc1nc(Oc2ccc3ccccc3c2)c2ccccc2n1	KCNK9 block -7.2
CC(C)(C)C1=CC=C(C(C)(C)C)C(=O)C1=O	KCNQ1 block 10 (no result: KCNK3 inh)
Cc1cccc(OC(C)C(=O)N2CCCc3ccccc32)c1 (configuration not stated)	Kir21 inh -5.2
O=C(NC1CCCC1)C(c1ccccn1)N(Cc1ccc(F)cc1)C(=O)c1csnn1 (configuration not stated)	none
c1ccc(-c2ccccc2OCCCN2CCCCCC2)cc1	none
CC(=O)Oc1ccc(C(=O)Nc2cccc(C(=O)c3ccc(C)c(C)c3)c2)cc1	KCNQ1 block 6
COc1ccc(CNCc2ccc3ccccc3c2)c(OC)c1	Kir21 inh -8.54
COc1ccc(/C=N/Nc2cc(C)nc(-n3nc(C)cc3C)n2)cc1	KCNK9 block -6.66
CCCCCCc1cc2cc(-c3nnc(-c4ccccc4OC)o3)c(=O)oc2cc1O	KCNQ1 block 8
COCC1CCN(C(=O)c2cc(COc3ccccc3SC)on2)C1 (configuration not stated)	none
Cc1[nH]c2ccccc2c1C(=O)CSc1nc2ccccc2c(=O)n1-c1ccccc1F	none (no result: KCNK3 inh)
N=c1c(C(=O)NC2CCCCC2)cc2c(=O)n3ccccc3nc2n1CCc1ccccc1	none
CC1(C)CC(N2CCN(CCO)CC2)=CC(=S)N1	KCNQ1 act 10
CCCCN(CCCC)C(=S)N/N=C/c1c(C)[nH]n(-c2ccccc2)c1=O	KCNQ1 act 29
CCOC(=O)C1=C(c2ccccc2)NC(=O)N(C(C)=O)C1c1cccc([N+](=O)[O-])c1 (configuration not stated)	none
CCCCc1c(C)nc2ccc(Br)cc2c1SCCC#N	KCNK9 block -7.7 (no result: KCNK3 inh)
CCc1ccccc1Cn1c(=O)oc2cccnc21	none
Cn1c(=O)c2c(ncn2CC(=O)N/N=C/C(Cl)=C/c2ccccc2)n(C)c1=O	KCNQ1 act 11
Cc1[nH]c2ccccc2c1C1=CC(=O)C=CC1=O	KCNK3 inh -9.21 (no result: KCNQ1 block, Kir21 inh, hERG protect, KCNK9 block, KCNQ1 act)
Cc1cc(-c2nn(-c3ccccc3F)cc2CNCCc2cnccn2)c(C)s1	none
O=C(c1ccccc1)c1coc2ccc(O)c(CN3CCOCC3)c12	Kir21 inh -6.28
COC(=O)c1c(NC(=O)CSc2nnnn2-c2ccc3c(c2)OCO3)sc(C)c1C	KCNK9 block -6.9
Cc1ccc(S(=O)(=O)n2cnc(C)c2)cc1	none
Cc1ccc(S(=O)(=O)NN2C(=O)/C(=C/c3ccc(F)cc3)SC2=S)cc1	none
CCC(C)NC(=O)c1cc(Cl)c(NC(=O)C2=C(C)OCCS2)cc1OC (configuration not stated)	KCNQ1 act 44
CCc1cc(/C(Cc2csc(C)n2)=N/O)c(O)cc1O	Kir21 inh -4.4
CCc1ccc(OCC(=O)NC(=S)Nc2ccc(C(C)=O)cc2)c(Br)c1	hERG protect 4.9
C/C(=N/OC(=O)c1ccc(C)cc1)c1cccs1	none
O=C(NCc1ccco1)c1ccc(Cl)c(S(=O)(=O)N2CCCC2)c1	none (no result: KCNQ1 block, Kir21 inh, hERG protect, KCNK9 block, KCNQ1 act)
COc1cc(CNC2CCCC2)cc(Cl)c1OCc1ccccc1Cl	Kir21 inh -9.32
CCOc1cc(CNC2CCCC2)cc(Cl)c1OCc1ccc(F)cc1	Kir21 inh -11.1
O=C(NC1CC1)c1ccc2c(c1)C1C3CCC(C3)C1C(c1ccccc1)N2 (configuration not stated)	hERG protect 5.2
O=C(N/N=C/c1ccccn1)c1cc(-c2ccc(Br)cc2)nc2ccccc12	KCNQ1 act 14
CC(C)(C)NC(=O)C(c1ccc(-c2ccccc2)cc1)N(C[C@H]1CC[C@@H]([C@@H]2CC[C@H](CO)O2)O1)C(=O)c1ccccc1F (some centres not stated)	none (no result: KCNQ1 block, Kir21 inh, hERG protect, KCNK9 block, KCNQ1 act)
NC(=NC(=O)c1cccc(C(F)(F)F)c1)c1ccc(C(F)(F)F)cn1	KCNK9 block -7
CCN(CC)CC(=O)Nc1sc(C)cc1C(=O)c1ccccc1	none
CN(C)CCCNC(=O)c1ccc(-c2nc(-c3ccc(Cl)cc3)cs2)cc1	Kir21 inh -4.7, KCNK9 block -7.2
Fc1ccc(Br)cc1C1C=C(c2ccc(Br)cc2)Nc2ncnn21 (configuration not stated)	KCNK3 inh -12
C=CCSC1=C(C#N)C(c2ccccc2Cl)C(C(=O)c2cccs2)C(O)(C(F)(F)F)N1 (configuration not stated)	KCNQ1 block 10
O=C(NC(=S)Nc1cc([N+](=O)[O-])ccc1O)c1ccc2c(c1)OCO2	KCNQ1 block 6
Cc1cccc2sc(NC(=O)CN(C)S(=O)(=O)c3ccc(Br)s3)nc12	KCNK3 inh -9.9
COc1ccc(OCCCC(=O)Nc2cc(Cl)ccc2-n2cncn2)cc1	none
CC1Cc2ccccc2N1C(=S)NC(=O)c1cccc(Br)c1 (configuration not stated)	hERG protect 80.2, KCNQ1 act 92
Cc1ccc(NC(=O)c2ccccc2NS(=O)(=O)c2ccc(Cl)s2)cc1	KCNK9 block -7.5
O=c1c2ccccc2c(=O)n2n1Cc1ccccc1C2	none
CC1=CC2=NC(=O)/C(=C\c3cccn3CCOc3cc(C)cc(C)c3)C(=N)N2O1	KCNK9 block -7.9
Cc1ccsc1C(=O)NNC(=O)c1ccncc1	none (no result: KCNQ1 block, Kir21 inh, hERG protect, KCNK9 block, KCNQ1 act)
C=CCNC(=O)COc1coc(CN2CCN(C(=O)c3ccco3)CC2)cc1=O	none
COCCn1c(=S)[nH]c2sc3c(c2c1=O)CCCC3	hERG protect 17, KCNQ1 act 30
